Measured values published in paper PMC8414988 (Pediatric blood & cancer, 2021).

Experiments:
[1] = human, in vivo, 28 days
[2] = tested on: progressive or refractory brain tumors; assay: Tumor response assessment; type: in vivo, human
Summary of the method: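 Oral once-daily dosing, 21 of 28 days, for up to 26 courses. Response by bi-dimensional MR measurement. CR: all enhancing tumor gone. PR: ≥50% reduction. Both held ≥8 weeks on stable or decreasing corticosteroids. PD: >25% increase from smallest measurement, new lesion, or neurologic worsening. Patients receiving ≥1 dose evaluable.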

[3] = cited from earlier work

Compound: CC(=O)c1c(C)c2cnc(Nc3ccc(N4CCNCC4)cn3)nc2n(C2CCCC2)c1=O [palbociclib]
- Dose limiting toxicities observed [1]: grade 4 neutropenia and grade 3 thrombocytopenia and dehydration
- objective response ([2]; Stratum I and II): No patients on either stratum had an objective response
- time on treatment ([2]; Stratum II, 3 subjects (2 at 50 mg/m^2 and 1 at 75 mg/m^2)): 4 courses
- time on treatment ([2]; one patient with GBM, 75 mg/m^2): 6 courses
- time on treatment ([2]; one patient with anaplastic ependymoma, Stratum I, 75 mg/m^2): 18 courses
- solubility [3]: pH-dependent solubility
